Numbered stars: 1 amine (or outer) side, 2 acyl side, 3 side chain; on linkers, the order of the positions; unused ones are H or OH. Square brackets hold non-standard residues; d marks the D form. Peptide text beside a SMILES is read from it. * marks the point of attachment. ξ: configuration not given here. Sta(3ξ) = CC(C)C[C@H](N[*:1])C(O)CC(=O)[*:2]; X4 = CC(C)C[C@H](N*)C(O)C[C@H](C(N)=O)C(C)C; X5 = CC(C)C[C@@H](CN[C@H](C(N)=O)C(C)C)N*; X1 = CC(C)CC(N[*:1])C(O)CC(=O)[*:2]; X3 = CC(C)CC(N[*:1])C(O)C(=O)[*:2]; Ile(3ξ) = CCC(C)[C@H](N)C(=O)O; X2 = CC(C)CC(N*)C(O)CC(N)=O; Cbz = O=C(OCc1ccccc1)*; Boc = CC(C)(C)OC(=O)*; For = O=C*

For the first experiment, the target named is T1, Renin (Homo sapiens, UniProt P00797).
T1 sequence (P00797 whole entry): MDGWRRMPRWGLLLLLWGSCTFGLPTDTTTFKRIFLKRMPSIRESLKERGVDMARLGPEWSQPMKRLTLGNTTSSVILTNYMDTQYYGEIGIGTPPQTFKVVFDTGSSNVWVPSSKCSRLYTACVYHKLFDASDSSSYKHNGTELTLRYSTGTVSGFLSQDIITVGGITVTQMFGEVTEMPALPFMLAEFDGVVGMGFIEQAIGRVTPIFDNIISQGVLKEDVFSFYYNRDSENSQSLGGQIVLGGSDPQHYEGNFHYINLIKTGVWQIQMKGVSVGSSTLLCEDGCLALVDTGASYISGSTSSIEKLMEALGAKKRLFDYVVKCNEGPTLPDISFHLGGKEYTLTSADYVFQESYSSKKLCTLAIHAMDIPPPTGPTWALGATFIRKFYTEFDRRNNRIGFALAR
The experiment is described as follows: In vitro inhibitory activity against human plasma renin. The format is cell-free. An outline of the steps: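 Reconstituted lyophilized human plasma with 0.1% EDTA, plus PMSF and maleate buffer (pH 6.0). Inhibitor added in 1.0% Tween 80/water vehicle. Angiotensin I generated for 90 min at 37 °C and measured by RIA.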
A word on the IC50: it is the point on the concentration scale where inhibition reaches its midpoint. In turn, `CC[C@H](C)[C@H](NC(=O)[C@@H](C[C@H](O)[C@H](CC(C)C)NC(=O)[C@H](Cc1c[nH]cn1)N(C)C(=O)[C@H](Cc1ccccc1)NC(=O)[C@@H]1CCCN1C(=O)OC(C)(C)C)C(C)C)C(=O)NCc1ccccn1` registered an IC50 of 0.11 nM. In other words, the sub-nanomolar range. On the same count and under the same terms, with `CC(=O)N[C@H](Cc1c[nH]c2ccccc12)C(=O)N1CCC[C@H]1C(=O)N[C@@H](Cc1ccccc1)C(=O)N[C@@H](Cc1c[nH]cn1)C(=O)N[C@@H](Cc1ccccc1)C(=O)N[C@@H](Cc1ccccc1)C(=O)N[C@H](C(=O)N[C@@H](Cc1cn(C=O)c2ccccc12)C(N)=O)C(C)C` the figure was 5000 nM; with `CC(=O)N[C@@H](Cc1cn(C=O)c2ccccc12)C(=O)N1CCC[C@H]1C(=O)N[C@@H](Cc1ccccc1)C(=O)N[C@@H](Cc1cnc[nH]1)C(=O)N[C@@H](Cc1ccccc1)C(=O)N[C@@H](Cc1ccccc1)C(=O)N[C@H](C(=O)N[C@@H](Cc1cn(C=O)c2ccccc12)C(N)=O)C(C)C`, 500 nM; with `CC[C@H](C)[C@H](NC(=O)CC(O)[C@H](CC(C)C)NC(=O)[C@H](Cc1c[nH]cn1)NC(=O)[C@H](Cc1ccccc1)NC(=O)[C@@H]1CCCN1C(=O)[C@@H](Cc1cn(C=O)c2ccccc12)NC(C)=O)C(N)=O` (some centres undefined), 14 nM. Same read-out and setting: with `CC[C@H](C)[C@H](NC(=O)[C@@H](NC[C@H](CC(C)C)NC(=O)[C@H](Cc1c[nH]cn1)NC(=O)[C@H](Cc1ccccc1)NC(=O)[C@@H]1CCCN1C(=O)[C@H](Cc1c[nH]cn1)NC(=O)[C@@H]1CCCN1)C(C)C)C(=O)N[C@@H](Cc1c[nH]cn1)C(=O)N[C@@H](CCCCN)C(=O)O` the figure was 10 nM. The same measure, in the same setting: in the case of `CC[C@H](C)[C@H](NC(=O)CC(O)[C@H](CC(C)C)NC(=O)[C@H](Cc1cnc[nH]1)NC(=O)[C@H](Cc1ccccc1)NC(=O)[C@@H]1CCCN1C(=O)[C@H](Cc1cn(C=O)c2ccccc12)NC(C)=O)C(N)=O` (some centres undefined) it was 0.1 nM; in that of `CC(=O)N[C@H](Cc1c[nH]cn1)C(=O)N1CCC[C@H]1C(=O)N[C@@H](Cc1ccccc1)C(=O)N[C@@H](Cc1ccccc1)C(=O)N[C@H](C(=O)N[C@@H](Cc1cn(C=O)c2ccccc12)C(N)=O)C(C)C`, roughly 100000 nM; in that of `CC(=O)N[C@H](Cc1cn(C=O)c2ccccc12)C(=O)N1CCC[C@H]1C(=O)N[C@@H](Cc1ccccc1)C(=O)N[C@@H](Cc1cnc[nH]1)C(=O)N[C@@H](Cc1ccccc1)C(=O)N[C@@H](Cc1ccccc1)C(=O)N[C@H](C(=O)N[C@@H](Cc1cn(C=O)c2ccccc12)C(N)=O)C(C)C`, greater than 100000 nM. Compound `CC(=O)N[C@@H](Cc1c[nH]cn1)C(=O)N[C@@H](Cc1ccccc1)C(=O)N[C@@H](Cc1cn(C=O)c2ccccc12)C(=O)N[C@@H](Cc1ccccc1)C(=O)N[C@@H](Cc1ccccc1)C(=O)N[C@H](C(=O)N[C@@H](Cc1cn(C=O)c2ccccc12)C(N)=O)C(C)C` (Ac-HFW(For)FFVW(For)-NH2) returned an IC50 greater than 100000 nM.

On to `CC(=O)N[C@@H](Cc1cnc[nH]1)C(=O)N1CCC[C@H]1C(=O)N[C@@H](Cc1ccccc1)C(=O)N[C@@H](Cc1cnc[nH]1)C(=O)N[C@@H](Cc1ccccc1)C(=O)N[C@@H](Cc1ccccc1)C(=O)N[C@H](C(=O)N[C@@H](Cc1cn(C=O)c2ccccc12)C(N)=O)C(C)C` (Ac-HPFHFFVW(For)-NH2), for which half-maximal inhibition (IC50) required 8300 nM.

Compound `CC[C@H](C)[C@H](NC(=O)CC(O)[C@H](CC(C)C)NC(=O)[C@H](Cc1cnc[nH]1)NC(=O)[C@H](Cc1ccccc1)NC(=O)[C@@H]1CCCN1C(=O)[C@H](Cc1cnc[nH]1)NC(C)=O)C(N)=O` (some centres undefined) (Ac-HPFH[Sta(3ξ)]I-NH2) came in with an IC50 of 6.8 nM.

In turn, `CC(=O)N[C@@H](Cc1cn(C=O)c2ccccc12)C(=O)NCC(=O)N[C@@H](Cc1ccccc1)C(=O)N[C@@H](Cc1cnc[nH]1)C(=O)N[C@@H](Cc1ccccc1)C(=O)N[C@@H](Cc1ccccc1)C(=O)N[C@H](C(=O)N[C@@H](Cc1cn(C=O)c2ccccc12)C(N)=O)C(C)C` (Ac-W(For)GFHFFVW(For)-NH2) showed an IC50 greater than 100000 nM. Still for that read-out and setting: in the case of `CC(=O)N[C@@H](Cc1cn(C=O)c2ccccc12)C(=O)N1CCC[C@H]1C(=O)N[C@@H](Cc1ccccc1)C(=O)N[C@@H](Cc1cnc[nH]1)C(=O)NC(CC(C)C)C(O)CC(N)=O` (some centres undefined) (Ac-W(For)PFH-X2) it was 3.8 nM; in that of `CC(=O)N[C@@H](Cc1cn(C=O)c2ccccc12)C(=O)N1CCC[C@H]1C(=O)N[C@@H](Cc1ccccc1)C(=O)N[C@@H](Cc1c[nH]cn1)C(=O)N[C@@H](CC(C)C)C(O)C[C@H](C(N)=O)C(C)C` (some centres undefined) (Ac-W(For)PFH-X4), 0.31 nM.

For `CC(=O)N[C@@H](Cc1cn(C=O)c2ccccc12)C(=O)N1CCC[C@H]1C(=O)N[C@@H](Cc1ccccc1)C(=O)N[C@@H](Cc1c[nH]cn1)C(=O)N[C@H](CN[C@H](C(N)=O)C(C)C)CC(C)C` (Ac-W(For)PFH-X5), the 50% inhibitory concentration (IC50) turned out to be 21 nM. As to `CC(=O)N[C@@H](Cc1cn(C=O)c2ccccc12)C(=O)N1CCC[C@H]1C(=O)N[C@@H](Cc1ccccc1)C(=O)N[C@@H](Cc1c[nH]cn1)C(=O)N[C@@H](Cc1ccccc1)C(=O)N[C@@H](Cc1ccccc1)C(N)=O` (Ac-W(For)PFHFF-NH2), the IC50 was greater than 100000 nM. Compound `CC(=O)N[C@@H](Cc1cn(C=O)c2ccccc12)C(=O)N1CCC[C@H]1C(=O)N[C@@H](Cc1ccccc1)C(=O)N[C@@H](Cc1cnc[nH]1)C(=O)N[C@@H](Cc1ccccc1)C(=O)N[C@@H](Cc1ccccc1)C(=O)N[C@H](C(N)=O)C(C)C` (Ac-W(For)PFHFFV-NH2) displayed a 50% inhibitory concentration (IC50) of 2100 nM. As to `CC(=O)N[C@@H](Cc1cn(C=O)c2ccccc12)C(=O)N1CCC[C@H]1C(=O)N[C@@H](Cc1ccccc1)C(=O)N[C@@H](Cc1c[nH]cn1)C(=O)NC(CC(C)C)C(O)CC(=O)N[C@H](C(N)=O)C(C)C` (some centres undefined) (Ac-W(For)PFH[X1]V-NH2), the IC50 came to 0.53 nM. Against the preceding compound, the IC50 is about 4000-fold lower. Compound `CC(=O)N[C@@H](Cc1cn(C=O)c2ccccc12)C(=O)N1CCC[C@H]1C(=O)N[C@@H](Cc1ccccc1)C(=O)N[C@@H](Cc1cnc[nH]1)C(=O)NC(CC(C)C)C(O)CC(=O)N[C@H](C(=O)N[C@@H](Cc1cn(C=O)c2ccccc12)C(N)=O)C(C)C` (some centres undefined) (Ac-W(For)PFH[X1]VW(For)-NH2) gave a half-maximal inhibitory concentration (IC50) of 0.38 nM.

`CC[C@H](C)[C@H](NC(=O)CC(O)[C@H](CC(C)C)NC(=O)[C@H](Cc1c[nH]cn1)NC(=O)[C@H](Cc1ccccc1)NC(=O)[C@@H]1CCCN1C(=O)[C@H](Cc1c[nH]c2ccccc12)NC(C)=O)C(N)=O` (some centres undefined) (Ac-WPFH[Sta(3ξ)]I-NH2) came in with an IC50 of 1.6 nM. For the compound `CC[C@H](C)[C@H](NC(=O)C(O)C(CC(C)C)NC(=O)[C@H](Cc1c[nH]cn1)NC(=O)[C@H](Cc1ccccc1)NC(=O)[C@@H]1CCCN1C(=O)[C@H](CCCN=C(N)N)NC(=O)[C@H](CCCN=C(N)N)NC(=O)OCc1ccccc1)C(=O)N[C@@H](Cc1c[nH]cn1)C(=O)N[C@@H](CCCCNC(=O)OC(C)(C)C)C(=O)OC` (some centres undefined) (Cbz-RRPFH[X3]IHK(Boc)-OMe), the IC50 is 1 nM. Same read-out and setting: in the case of `CCC(C)[C@H](NC(=O)CC(O)C(CC(C)C)NC(=O)[C@H](Cc1c[nH]cn1)NC(=O)[C@H](Cc1ccccc1)NC(=O)[C@@H]1CCCN1C=O)C(N)=O` (some centres undefined) (For-PFH[X1][Ile(3ξ)]-NH2) it was 31 nM.

For another experiment, the target named is Renin (Sus scrofa). The experiment is described as follows: In vitro inhibitory activity towards porcine kidney renin.
On to `CC(C)CC(NC(=O)[C@@H](N)Cc1cnc[nH]1)C(O)CC(=O)N[C@@H](CC(C)C)C(=O)N[C@@H](Cc1ccccc1)C(N)=O` (some centres undefined), for which it took 370000 nM to reach half-maximal inhibition (IC50).

In turn, `CC(C)CC(NC(=O)[C@H](Cc1c[nH]cn1)NC(=O)[C@H](Cc1ccccc1)NC(=O)[C@@H]1CCCN1)C(O)CC(=O)N[C@@H](CC(C)C)C(=O)N[C@@H](Cc1ccccc1)C(N)=O` (some centres undefined) (H-PFH[X1]LF-NH2) registered an IC50 of 200 nM. This IC50 is about 1800-fold lower than that of the compound before.

(Values after ChEMBL document CHEMBL1123947, “Design, structure-activity, and molecular modeling studies of potent renin inhibitory peptides having N-terminal Nin-For-Trp (Ftr): angiotensinogen congeners modified by P1-P1' Phe-Phe, Sta, Leu psi[CH(OH)CH2]Val or leu psi[CH2NH]Val substitutions” (J Med Chem, 1988).)
